According to the RNAGym collection of RNA variant scans (doi:10.1126/science.aae0568):
Variants at the floor of the assay were thinned out.

B1: tRNA (parent)
chain: GUUCCGUUGGCGUAAUGGUAACGCGUCUCCCUCCUAAGGAGAAGACUGCGGGUUCGAGUCCCGUACGGAACG

Variants of: B1
Assay: yeast fitness relative to wild type (ratio to wild type); higher = fitter; tRNA-Arg(CCU), competitive growth, 37 C, YPD
How it was run: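 Amplicons of the tRNA-Arg(CCU) gene were sequenced, 100-nucleotide paired-end, from the start population and from each end population of a pooled yeast competition. The competition, in six parallel replicates, lasted 24 hours in YPD at 37°C. Fitness relative to wild type was calculated from changes in genotype frequencies. Genotypes had to have ≥ 100 starting reads, and estimates < 0.5 were set to 0.5.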

Going from G39A C62G to G39A C66A, the yeast fitness falls from 0.752 to 0.698.

Going from G39A C66G to G39A C66U A70G, the yeast fitness falls from 0.711 to 0.601.

Compared with G39A G41C C46A G68A, G39A G44A G50A is higher in yeast fitness: 0.55 for the first, 0.607 for the second.

Going from G39A G44A G51A to G39A G44C, the yeast fitness rises from 0.597 to 0.816.

Going from G39A G48C to G39A G51C, the yeast fitness falls from 0.718 to 0.562.

Going from G39A G51C U59C to G39A G52C C55G, the yeast fitness rises from no more than 0.5 to 0.541.

G39A G52C C55G C60A and G39A G52C C55G G63A cannot be ordered by yeast fitness: no more than 0.5 for the first, no more than 0.5 for the second.

Compared with G39A G56A, G39A G56C is lower in yeast fitness: 0.914 for the first, 0.603 for the second.

Going from G39A G63C to G39A G68C A70G, the yeast fitness falls from 0.728 to no more than 0.5.

Going from G39A G68U to G39A U47A, the yeast fitness rises from 0.824 to 0.89.

G39A U47A A57G and G39A U47A C55U G67A A69G cannot be ordered by yeast fitness: no more than 0.5 for the first, no more than 0.5 for the second.

Going from G39A U53A to G39A U53A G68C, the yeast fitness falls from 0.596 to no more than 0.5.

Compared with G39A U54A, G39A U59C is higher in yeast fitness: 0.61 for the first, 0.956 for the second.

G39C A40C G41A A42G A65U and G39C A40U U64G cannot be ordered by yeast fitness: no more than 0.5 for the first, no more than 0.5 for the second.

First: G39C A42C
Second: G39C A42C A45C
The yeast fitness of the first is higher: 0.687 for the first, 0.538 for the second.

G39C A42C A45C A70C and G39C A42G A43U C62U A69U cannot be ordered by yeast fitness: no more than 0.5 for the first, no more than 0.5 for the second.

Compared with G39C A42G G63A, G39C A43C A57C is higher in yeast fitness: no more than 0.5 for the first, 0.628 for the second.

Compared with G39C A43C G56A C60G, G39C A43G is higher in yeast fitness: no more than 0.5 for the first, 0.684 for the second.

First: G39C A43G G44C A45U C49G
Second: G39C A43G G48C C49A G50A
The yeast fitness of the first is higher: 0.563 for the first, no more than 0.5 for the second.

Going from G39C A43G U53A C62A G68C to G39C A43U, the yeast fitness rises from no more than 0.5 to 0.934.

First: G39C A43U A70U
Second: G39C A43U G58C
The yeast fitness of the first is higher: 0.691 for the first, 0.57 for the second.

G39C A57C and G39C A57C A70U cannot be ordered by yeast fitness: no more than 0.5 for the first, no more than 0.5 for the second.

Going from G39C A57C C61A U64C to G39C A65G, the yeast fitness rises from no more than 0.5 to 0.754.

First: G39C A65G A70U
Second: G39C A69C
The yeast fitness of the first is lower: no more than 0.5 for the first, 0.834 for the second.

Going from G39C A69U to G39C C46A A69C, the yeast fitness falls from 0.826 to 0.53.

First: G39C C46A C62G
Second: G39C C46G
The yeast fitness of the first is lower: no more than 0.5 for the first, 0.875 for the second.

Compared with G39C C46U C49U G56A G68C, G39C C46U C62U C66G is lower in yeast fitness: 0.54 for the first, no more than 0.5 for the second.

Going from G39C C49G to G39C C49U, the yeast fitness rises from 0.59 to 0.827.

Going from G39C C55G to G39C C60A, the yeast fitness rises from no more than 0.5 to 0.587.

First: G39C C60G
Second: G39C C60G A70U
The yeast fitness of the first is higher: 0.619 for the first, 0.524 for the second.

Going from G39C C60U to G39C C60U A69C, the yeast fitness falls from 0.656 to 0.565.

Going from G39C C61U to G39C C62A U64A, the yeast fitness falls from 0.751 to no more than 0.5.

Compared with G39C C62G, G39C C62U G63C is lower in yeast fitness: 0.607 for the first, no more than 0.5 for the second.

Compared with G39C G41A C60G C61U C62G A65U, G39C G44C is higher in yeast fitness: 0.547 for the first, 0.749 for the second.

Compared with G39C G44C A65C, G39C G44C C46U is higher in yeast fitness: no more than 0.5 for the first, 0.588 for the second.

First: G39C G44C C46U A70U
Second: G39C G44C G50A
The yeast fitness of the first is lower: no more than 0.5 for the first, 0.566 for the second.

G39C G44C G52C G56A and G39C G44C G56C cannot be ordered by yeast fitness: no more than 0.5 for the first, no more than 0.5 for the second.

Compared with G39C G48C G52C, G39C G50A is higher in yeast fitness: no more than 0.5 for the first, 0.752 for the second.

G39C G50A U59C and G39C G50A U64A cannot be ordered by yeast fitness: no more than 0.5 for the first, no more than 0.5 for the second.

Compared with G39C G50C, G39C G51A is higher in yeast fitness: 0.575 for the first, 0.739 for the second.

Going from G39C G51C A65G to G39C G52C, the yeast fitness rises from no more than 0.5 to 0.635.

Compared with G39C G63A, G39C G67A A70G is lower in yeast fitness: 0.7 for the first, 0.648 for the second.

Compared with G39C G67C, G39C U47C is higher in yeast fitness: 0.742 for the first, 0.822 for the second.

Compared with G39C U53A C62A G68C, G39C U53G is higher in yeast fitness: no more than 0.5 for the first, 0.578 for the second.

Going from G39C U54G A65G to G39C U54G A70C, the yeast fitness rises from no more than 0.5 to 0.564.

Compared with G39C U64C, G39U C49A G58C is lower in yeast fitness: 0.959 for the first, 0.646 for the second.

Going from G39U C66U to G39U G52A, the yeast fitness falls from 0.854 to 0.779.

First: A40C A42C A70U
Second: A40C A42C G56A G67A
The yeast fitness of the first is higher: 0.549 for the first, no more than 0.5 for the second.

Going from A40C A42C U53A to A40C A42G, the yeast fitness rises from no more than 0.5 to 0.886.

Going from A40C A42G A43G C49A G52A to A40C A42G G56C, the yeast fitness rises from no more than 0.5 to 0.588.

Compared with A40C A42U C49G C66G, A40C A42U C49U G50C C66U is lower in yeast fitness: 0.612 for the first, 0.565 for the second.

Going from A40C A42U G56A C66G to A40C A43G, the yeast fitness rises from no more than 0.5 to 0.741.

First: A40C A43U
Second: A40C A43U C60U
The yeast fitness of the first is higher: 0.986 for the first, 0.588 for the second.

Going from A40C A43U C61A to A40C A45C A70U, the yeast fitness falls from 0.611 to no more than 0.5.

First: A40C A45C C62U
Second: A40C A45G
The yeast fitness of the first is lower: no more than 0.5 for the first, 1 for the second.

Compared with A40C A45G U59A, A40C A45U is higher in yeast fitness: 0.573 for the first, 0.98 for the second.

First: A40C A57G
Second: A40C A57G A70C
The yeast fitness of the first is higher: 0.813 for the first, 0.55 for the second.

A40C A57U C60G C66G and A40C A57U C61U cannot be ordered by yeast fitness: no more than 0.5 for the first, no more than 0.5 for the second.

Going from A40C A65C to A40C A65G, the yeast fitness rises from 0.825 to 0.924.

First: A40C A65U
Second: A40C A65U C66A
The yeast fitness of the first is higher: 0.817 for the first, 0.562 for the second.

Going from A40C A69C to A40C A69U, the yeast fitness rises from 0.765 to 0.843.

Compared with A40C A70C, A40C A70G is higher in yeast fitness: 0.94 for the first, 0.979 for the second.

Compared with A40C C46A, A40C C46A C61G A69G is lower in yeast fitness: 0.994 for the first, no more than 0.5 for the second.

Compared with A40C C46G G51C A57C A65U A70C, A40C C46U is higher in yeast fitness: 0.555 for the first, 0.875 for the second.

A40C C46U G52C and A40C C49A G51C U59A cannot be ordered by yeast fitness: no more than 0.5 for the first, no more than 0.5 for the second.

First: A40C C49G C60G
Second: A40C C49U
The yeast fitness of the first is lower: 0.532 for the first, 0.892 for the second.

First: A40C C55G
Second: A40C C55U
The yeast fitness of the first is lower: 0.527 for the first, 0.929 for the second.

First: A40C C55U C60G C62A
Second: A40C C60G C62G
The yeast fitness of the first is higher: 0.546 for the first, no more than 0.5 for the second.

A40C C60U C61U and A40C C60U G67A cannot be ordered by yeast fitness: no more than 0.5 for the first, no more than 0.5 for the second.

First: A40C C61A A65U
Second: A40C C61A C66A
The yeast fitness of the first is higher: 0.625 for the first, no more than 0.5 for the second.

First: A40C C62G G63A
Second: A40C C62U
The yeast fitness of the first is lower: no more than 0.5 for the first, 0.863 for the second.

Going from A40C C62U U64C to A40C C66A, the yeast fitness rises from 0.534 to 0.755.

Compared with A40C C66G, A40C G41A is higher in yeast fitness: 0.669 for the first, 0.978 for the second.

Going from A40C G41C to A40C G41C G67C, the yeast fitness falls from 0.56 to no more than 0.5.

Compared with A40C G44C C55G, A40C G48A is higher in yeast fitness: no more than 0.5 for the first, 1.02 for the second.

First: A40C G50A C62U
Second: A40C G50C
The yeast fitness of the first is lower: 0.543 for the first, 0.644 for the second.

A40C G51A G63A A69C and A40C G51A U54A cannot be ordered by yeast fitness: no more than 0.5 for the first, no more than 0.5 for the second.

Going from A40C G52C to A40C G56A G58C, the yeast fitness falls from 0.685 to 0.598.

Compared with A40C G56C C66G, A40C G58C is higher in yeast fitness: no more than 0.5 for the first, 0.922 for the second.

First: A40C G63A
Second: A40C G67C
The yeast fitness of the first is lower: 0.815 for the first, 0.907 for the second.

First: A40C G67U
Second: A40C G67U G68C
The yeast fitness of the first is higher: 0.815 for the first, 0.585 for the second.

Going from A40C U47A to A40C U53A, the yeast fitness falls from 0.636 to 0.599.

First: A40C U53C
Second: A40C U54C
The yeast fitness of the first is lower: 0.828 for the first, 0.963 for the second.

With A40G A42C the yeast fitness was 0.757.
